Source: the RNAGym collection of RNA variant scans (doi:10.1002/anie.201605470)

B1: Osa-1-4 twister ribozyme (parent)
chain: CCGCCUAACACUGCCAAUGCCGGUCCCAAGCCCGGAUAAAAGUGGAGGGGGCGG

Variants of: B1
Experiment: self-cleavage, relative activity (ratio to wild type); higher = more cleavage; co-transcriptional
In short: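 The 48 positions downstream of the cleavage site in a DNA template for a 54-nucleotide Oryza sativa twister ribozyme carried 97 % wild-type base and 1 % of each other base. After in vitro transcription (2 h, 37 °C) with co-transcriptional self-cleavage, the RNA was reverse-transcribed with a template-switching oligonucleotide, PCR-amplified and deep-sequenced. Relative activity is the fraction cleaved, judged by reads with or without upstream sequence and normalised to wild type.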

In order of rising self-cleavage:
1. G35C U24G  0.01
2. G35A U24G  0.03
3. G35U U24G  0.03
4. A36C C26A  0.03
5. G35C G48U  0.04
6. G35C G48C  0.04
7. A36C C25G  0.04
8. G35C G48A  0.05
9. A36C A7C  0.05
10. A36C A7U  0.05
11. A36C A46U  0.05
12. A36C C21G  0.05
13. G35C G51C  0.05
14. A36C A40C  0.05
15. G35C G47U  0.05
16. G35C G47A  0.05
17. G35C G47C  0.05
18. G35C G45A  0.05
19. G35C G45U  0.05
20. G35C U24C  0.05
21. G35C G49C  0.05
22. G35C G49A  0.05
23. G35C G49U  0.05
24. A36C A46G  0.06
25. A36C C14A  0.06
26. A36C C14G  0.06
27. G35U G49C  0.06
28. A36C C25A  0.06
29. G35C G51U  0.06
30. G35A U12G  0.06
31. G35U G45C  0.06
32. G35U G51C  0.06
33. A36C A8C  0.06
34. G35C U24A  0.06
35. G35C G53C  0.06
36. A36C C26G  0.06
37. A36C A46C  0.07
38. G35U G48C  0.07
39. G35A G49C  0.07
40. G35C G42U  0.07
41. G35C G42C  0.07
42. G35U G53C  0.07
43. G35C G45C  0.07
44. G35A G51C  0.07
45. G35U G47C  0.07
46. G35C U12G  0.07
47. G35U G48U  0.08
48. G35U G42U  0.08
49. A36C C11G  0.08
50. G35U U12G  0.08
51. A36C C9A  0.08
52. G35A G53C  0.08
53. G35C G42A  0.08
54. G35A U24C  0.08
55. G35U U24C  0.08
56. G35C U12A  0.08
57. G35U G48A  0.09
58. A36C C14U  0.09
59. G35C G51A  0.09
60. G35U G45U  0.09
61. A36C C20G  0.09
62. A36C A8U  0.09
63. G35C G53U  0.09
64. G35C U43C  0.09
65. G35C U12C  0.09
66. G35U G49U  0.1
67. A36C C25U  0.1
68. G35C G50C  0.1
69. G35C U43G  0.1
70. A36C A7G  0.11
71. G35U G49A  0.11
72. G35U G42C  0.11
73. A36C C11A  0.11
74. A36C C9G  0.11
75. G35U U43G  0.12
76. G35A U43G  0.12
77. A36C A40G  0.12
78. A36C C15U  0.12
79. G35A G51U  0.12
80. G35C G53A  0.12
81. A36C C26U  0.12
82. A36C A41G  0.13
83. A36C A40U  0.13
84. G35C G54C  0.13
85. A36C A8G  0.14
86. G35U G47U  0.14
87. G35C U43A  0.14
88. A36C A39C  0.15
89. A36C A39U  0.15
90. G35U G51U  0.15
91. G35U G47A  0.15
92. G35A G49U  0.16
93. G35C G50U  0.17
94. G35U G53U  0.17
95. G35U G45A  0.19
96. A36C A39G  0.2
97. G35C G54A  0.2
98. G35U U24A  0.2
99. G35U U43C  0.21
100. A36C C9U  0.21
101. G35A G53U  0.22
102. G35C G50A  0.24
103. A36C C15A  0.24
104. G35U G51A  0.25
105. G35C G44A  0.25
106. A36C C15G  0.25
107. G35A G51A  0.25
108. A36C C11U  0.26
109. G35C G44U  0.26
110. G35A U24A  0.32
111. G35A G50A  0.35
112. G35U G42A  0.35
113. G35U G50A  0.35
114. G35C G54U  0.36
115. G35U U12C  0.37
116. G35A U43C  0.41
117. G35U U43A  0.44
118. G35C G44C  0.45
119. A36C C21U  0.46
120. G35A U43A  0.46
121. G35U U12A  0.47
122. G35A U12C  0.48
123. G35U U18C  0.5
124. G35A U18C  0.52
125. A36C A38G  0.54
126. A36C C21A  0.54
127. G35C U18C  0.56
128. A36C A41C  0.6
129. G35A U12A  0.61
130. G35U G53A  0.62
131. G35A G53A  0.68
132. G35C  0.72
133. G35U G44C  0.74
134. G35U G44U  0.74
135. G35C U18G  0.77
136. G35U G54C  0.77
137. G35U U18G  0.77
138. G35A G50C  0.78
139. A36C A38U  0.79
140. G35U G50C  0.79
141. G35A U18G  0.79
142. G35A U18A  0.79
143. G35U G54U  0.8
144. G35U G54A  0.8
145. G35U U18A  0.8
146. A36C A38C  0.81
147. G35A G54U  0.81
148. A36C C20A  0.81
149. G35C U18A  0.84
150. G35A G54C  0.85
151. G35A G54A  0.85
152. A36C  0.86
153. A36C C20U  0.88
154. G35U G44A  0.88
155. G35U U37G  0.89
156. G35A U37G  0.89
157. G35A G50U  0.9
158. G35U  0.9
159. G35C U37G  0.9
160. A36C A41U  0.91
161. G35U U37A  0.92
162. G35U G50U  0.92
163. G35A U37C  0.92
164. G35C U37A  0.93
165. G35U U37C  0.94
166. G35C U37C  0.94
167. G35A U37A  1.05
